PMC3361572 (Chemistry & biology, 2012)

What was measured:
FAAH = molecular target: T1, FAAH (Mus musculus, UniProt O08914); experiment: competitive ABPP of brain from inhibitor-treated mice; assay type: in vivo
T1 sequence (O08914 1-579): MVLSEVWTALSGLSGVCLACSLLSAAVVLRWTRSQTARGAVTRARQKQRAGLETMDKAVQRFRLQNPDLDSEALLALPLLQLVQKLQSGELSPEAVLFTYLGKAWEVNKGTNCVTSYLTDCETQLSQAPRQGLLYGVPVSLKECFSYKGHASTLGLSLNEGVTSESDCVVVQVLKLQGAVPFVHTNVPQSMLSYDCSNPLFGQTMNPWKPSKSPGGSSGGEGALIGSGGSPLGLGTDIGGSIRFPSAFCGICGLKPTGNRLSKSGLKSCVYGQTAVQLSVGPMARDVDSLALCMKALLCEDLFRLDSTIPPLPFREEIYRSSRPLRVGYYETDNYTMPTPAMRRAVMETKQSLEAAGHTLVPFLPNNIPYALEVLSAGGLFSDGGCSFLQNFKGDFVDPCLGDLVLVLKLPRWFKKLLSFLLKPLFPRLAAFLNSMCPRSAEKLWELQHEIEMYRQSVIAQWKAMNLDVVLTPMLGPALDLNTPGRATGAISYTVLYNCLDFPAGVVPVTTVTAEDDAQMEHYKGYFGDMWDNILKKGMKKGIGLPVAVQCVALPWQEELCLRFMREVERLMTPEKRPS

[1] = dissolution in dosing vehicle; assay type: physicochemical
In short: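 Test compound was dissolved with prolonged sonication and mild heating. Vehicle was PEG for oral dosing, or saline:emulphor:ethanol (18:1:1) for i.p. dosing.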

MAGL [2] = molecular target: T2, MAGL (Mus musculus, UniProt O35678); experiment: competitive ABPP of brain from inhibitor-treated mice; assay type: in vivo; conditions: for blockade of MAGL activity in brain: C57Bl/6 mice, 4 h
T2 sequence (O35678 1-303): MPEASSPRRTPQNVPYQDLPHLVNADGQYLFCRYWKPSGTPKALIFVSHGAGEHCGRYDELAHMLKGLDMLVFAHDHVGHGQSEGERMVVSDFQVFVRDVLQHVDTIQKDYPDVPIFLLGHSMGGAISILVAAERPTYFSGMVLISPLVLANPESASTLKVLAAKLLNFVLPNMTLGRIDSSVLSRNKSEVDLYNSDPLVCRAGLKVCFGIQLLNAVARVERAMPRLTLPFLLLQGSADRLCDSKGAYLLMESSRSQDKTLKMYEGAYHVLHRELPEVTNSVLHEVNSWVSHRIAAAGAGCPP

MAGL [3] = molecular target: T3, MAGL (Rattus norvegicus, UniProt Q8R431); experiment: competitive ABPP of brain from KML29-treated rats; assay type: in vivo; conditions: Wistar rats, 40 mg kg^−1 i.p., 4 h
T3 sequence (Q8R431 1-303): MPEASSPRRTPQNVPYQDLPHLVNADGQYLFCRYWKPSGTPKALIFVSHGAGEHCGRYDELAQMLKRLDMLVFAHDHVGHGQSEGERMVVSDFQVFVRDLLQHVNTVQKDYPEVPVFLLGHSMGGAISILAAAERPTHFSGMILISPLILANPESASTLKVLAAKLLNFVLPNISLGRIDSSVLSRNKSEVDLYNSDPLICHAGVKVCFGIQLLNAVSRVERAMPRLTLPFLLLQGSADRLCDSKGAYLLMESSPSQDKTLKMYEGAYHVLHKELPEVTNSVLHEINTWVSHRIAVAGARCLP
In short: (§1)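 Wistar rats were injected i.p. with the test compound (1–40 mg kg−1) or vehicle. Vehicle was saline:emulphor:ethanol 18:1:1, with prolonged sonication and mild heating to dissolve. Rats were killed at 4 h. Brain, liver, lung and spleen proteomes were labelled with FP-Rh, separated by SDS-PAGE and scanned for in-gel fluorescence. Inhibition was scored as reduced probe labelling. n = 3 rats/group.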

ABHD6 = molecular target: T4, ABHD6 (Rattus norvegicus, UniProt Q5XI64); experiment: competitive ABPP of brain from KML29-treated rats; assay type: in vivo; conditions: Wistar rats, 1–40 mg kg^−1 i.p., 4 h
T4 sequence (Q5XI64 1-337): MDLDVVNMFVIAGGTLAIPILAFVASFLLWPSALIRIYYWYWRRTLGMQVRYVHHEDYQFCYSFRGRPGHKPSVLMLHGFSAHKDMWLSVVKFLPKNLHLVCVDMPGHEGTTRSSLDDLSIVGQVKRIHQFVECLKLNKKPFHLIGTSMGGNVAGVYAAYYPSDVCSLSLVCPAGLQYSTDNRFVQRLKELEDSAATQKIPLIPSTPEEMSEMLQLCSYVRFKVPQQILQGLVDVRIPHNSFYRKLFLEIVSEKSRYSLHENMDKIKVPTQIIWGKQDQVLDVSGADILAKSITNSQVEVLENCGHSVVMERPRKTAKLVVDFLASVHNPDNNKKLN
In short: as §1

MAGL [4] = molecular target: T3, MAGL; experiment: brain 2-AG hydrolytic activity from KML29-treated rats; assay type: in vivo; conditions: 4 h
In short: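 Wistar rats received the test compound i.p. (1–40 mg kg−1 in saline:emulphor:ethanol 18:1:1) or vehicle and were killed after 4 h. Brain MAGL and FAAH activities were measured as hydrolysis of 2-AG and AEA, respectively. Means ± SEM, n = 3 rats/group, compared with vehicle-treated rats.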

O=C(OC(C(F)(F)F)C(F)(F)F)N1CCC(C(O)(c2ccc3c(c2)OCO3)c2ccc3c(c2)OCO3)CC1 [KML29]
brain FAAH inhibition, chronic dosing (FAAH; 40 mg kg^−1 p.o., six days): selectively inhibited MAGL without any effect on FAAH | selectivity over brain FAAH (FAAH; all doses tested 1–40 mg kg^−1 p.o., 4 h): complete selectivity over FAAH | selectivity for MAGL over FAAH during time course (FAAH; single oral dose 20 mg kg^−1, 24 h time course): complete selectivity for MAGL over FAAH | dissolution in vehicles for p.o. (PEG) or i.p. [saline:emulphor:ethanol (18:1:1)] administration [1]: Prolonged sonication and mild heating were also required | blockade of MAGL activity in brain (MAGL [2]; 5 mg kg^−1 p.o.): partial inhibition | blockade of MAGL activity in brain (MAGL [2]; 20 mg kg^−1 p.o.): maximal inhibition | time until which brain MAGL inhibition was sustained (MAGL [2]; mice, single oral dose 20 mg kg^−1): 12 to 24 h | time post-administration of maximal inhibition of brain MAGL (MAGL [2]; mice, single oral dose 20 mg kg^−1, earliest time point tested): ≤ 1 h | inhibition of brain MAGL (MAGL [3]): > 90% | cross-reactivity with brain ABHD6 (ABHD6): without any detectable cross-reactivity | decrease of brain 2-AG hydrolytic activity (MAGL [4]; 20 mg kg^−1 i.p.): 50% | decrease of brain 2-AG hydrolytic activity (MAGL [4]; 40 mg kg^−1 i.p.): 80%
